Laboratory results: ChEMBL document CHEMBL4342473, “Lead Optimization of Benzoxazolone Carboxamides as Orally Bioavailable and CNS Penetrant Acid Ceramidase Inhibitors” (J Med Chem, 2020)
The source made the active and inactive calls. The calls are words filed in the database; no cut-off is given here.

Assays:
[1] = Half life in mouse liver microsomes at 4.6 uM preincubated for 15 mins followed by NADPH addition and measured up to 60 mins by LC-MS/MS analysis; type: ADME, Microsome
Summary of the method: (§1)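 Mouse liver microsome stability; half-life and % parent remaining at 60 min; mean of at least two independent experiments, each in two technical replicates.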

[2] = Microsomal stability in mouse liver microsomes assessed as parent compound remaining at 4.6 uM preincubated for 15 mins followed by NADPH addition and measured after 60 mins by LC-MS/MS analysis; type: ADME, Microsome; conditions: read-out: Stability; summary of the method: as §1
[3] = biological target: T1, Acid ceramidase (Homo sapiens) (UniProt Q13510); experiment: Inhibition of human acid ceramidase expressed in HEK293 cells up to 10 uM using Rbm14-12 as substrate preincubated for 10 mins followed by substrate addition and measured after 3 hrs by fluorescence assay; type: cell-based
T1 sequence (whole entry): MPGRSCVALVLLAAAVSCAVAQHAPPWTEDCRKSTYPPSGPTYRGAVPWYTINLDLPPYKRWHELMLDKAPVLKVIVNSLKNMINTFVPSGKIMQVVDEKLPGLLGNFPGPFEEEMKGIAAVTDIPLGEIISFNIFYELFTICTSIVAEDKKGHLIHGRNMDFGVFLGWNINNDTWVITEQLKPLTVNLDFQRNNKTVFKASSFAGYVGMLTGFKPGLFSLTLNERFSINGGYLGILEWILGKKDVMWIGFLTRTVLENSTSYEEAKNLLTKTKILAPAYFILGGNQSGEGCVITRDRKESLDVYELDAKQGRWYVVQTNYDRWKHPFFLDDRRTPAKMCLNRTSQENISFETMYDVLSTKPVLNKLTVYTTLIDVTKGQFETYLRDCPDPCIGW

[4] = biological target: T1, Acid ceramidase (Homo sapiens); experiment: Inhibition of human acid ceramidase expressed in HEK293 cells at 10 uM using Rbm14-12 as substrate preincubated for 10 mins followed by substrate addition and measured after 3 hrs by fluorescence assay; type: cell-based
[5] = biological target: T1, Acid ceramidase (Homo sapiens); experiment: Inhibition of human acid ceramidase expressed in HEK293 cells at 1 uM using Rbm14-12 as substrate preincubated for 10 mins followed by substrate addition and measured after 3 hrs by fluorescence assay; type: cell-based

Row | SMILES | half-life at 4.6 µM [1] | inhibition [3] | other results
1 | CCCCCNC(=O)n1c(=O)oc2cc(C3CCN(C)CC3)ccc21 | – | – | remaining at 1 h, 4.6 µM [2]: 60%
2 | O=C1Cc2ccccc2N1C(=O)NCCCCc1ccccc1 | – | inactive | –
3 | CN1CCC(c2ccc3[nH]c(=O)oc3c2)CC1 | – | – | inhibition [4]: inactive; inhibition [5]: inactive
4 | O=C1C(=O)N(C(=O)NCCCCc2ccccc2)c2ccccc21 | – | inactive | –

Second part, led by results:

Row | half-life at 4.6 µM [1] | inhibition [3] | SMILES | other results
5 | < 15 min | – | O=C(NCCCCc1ccccc1)n1c2c(oc1=O)CNCC2 | –
6 | < 15 min | – | O=C(NCCCCc1ccccc1)n1c2c(oc1=O)CCNC2 | –
